For data set [1], the system named is Mus musculus. As to the kind of experiment: (§1) Percentage uM/kg). In kind it is functional. More on the design: concentration or dose not given beside the values. In a few lines: (§2)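 Female ICR (CD-1) mice (18–20 g) infected with P. berghei NK 173, following Peters' 4-day test. Dosing was intraperitoneal for 4 days, with four to five mice per group. Parasitemia was counted and inhibition calculated against infected untreated controls. Survey dose 35.5 μmol/kg. ED50/ED90 came from doses of 0.5–10 mg/kg, with parasitemia read on day 4.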

Another data set concerns Plasmodium falciparum. As to the kind of experiment: In vitro antimalarial activity against Plasmodium falciparum FCB1. In kind it is functional, organism-based. In a few lines: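 P. falciparum FCB1 (chloroquine-resistant) cultured continuously in human erythrocytes. Ring-synchronized cultures at 1% parasitemia and 1% final hematocrit were exposed to serial dilutions, with methanol or DMSO ≤0.1%. Cultures received [3H]-hypoxanthine and were incubated 48 h at 37 °C. Incorporated radioactivity was compared with drug-free controls, and IC50 was taken by nonlinear regression of log(dose)-response. Mean of three experiments.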

The test system of data set [2] is Mus musculus. Described as §1. The format is functional. In a few lines: as §2
The subject of data set [3] is Mus musculus. The description is as §1. In kind it is functional. In a few lines: as §2
This is another data set of the same source.

Data set [4] relates to Mus musculus. The data set is described as §1. The format is functional. The method in brief:
as §2
The source holds these as a separate data set.

Data set [5] concerns Mus musculus. The description is as §1. The format is functional. The method in brief:
as §2
The source holds these as a separate data set.

Data set [6] is described as follows: Plasmatic Half-life after intravenous administration to rat. The conditions noted are these: plasma. The format is ADME, organism-based.
Data set [7] can be described thus: Half-life at pH 1. The conditions noted are these: buffer. In kind it is ADME.
In data set [8] the test system is Mus musculus. As to the kind of experiment: (§3) In vivo antimalarial activity against Plasmodium berghei NK173 infected mice (Mus musculus) administered intraperitoneal. at the end of 4 day. In kind it is functional. The conditions noted are these: ip, 96 h. The method in brief:
as §2

The test system of data set [9] is Mus musculus. As to the kind of experiment: In vivo antimalarial activity against Plasmodium berghei NK 173 infected mice (Mus musculus) administered i.p. at the end of 4 day. The format is functional. The method in brief: as §2
Data set [10] deals with Mus musculus. The description is as §1. The format is functional. In a few lines: as §2
The source holds these as a separate data set.

Data set [11] deals with Mus musculus. In words: In vivo antimalarial activity against Plasmodium berghei NK173 infected mice (Mus musculus) administered intraperitoneally. at the end of 4 day. In kind it is functional. As to conditions: ip, 96 h. The method in brief: (§4)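 Female ICR (CD-1) mice (18–20 g), 4–5 per group, infected with P. berghei NK 173 and dosed intraperitoneally for 4 days at 0.5 to 10 mg/kg (Peters protocol). Parasitemia was counted at day 4, and inhibition was calculated against infected untreated controls. ED50 and ED90 were derived from these counts.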

In data set [12] the test system is Mus musculus. The data set is described as §3. In kind it is functional. The method in brief: as §4
The mark [13] stands for this setting: Mus musculus, ip, 96 h, read-out: ED90.

Values joined by “and” are separate entries in the source; they are usually repeats but may differ in a detail not shown here. Equal entries are not always repeated.

Compound `C[C@@H]1CC[C@H]2[C@@H](C)[C@](OCC(=O)O)(C(F)(F)F)OC3O[C@]4(C)CC[C@@H]1[C@]32OO4` (some centres undefined) yielded a Parasitemia with Mus musculus [1] of 47.5%. The IC50 (in general, the concentration at which inhibition is half-maximal) in the data set on Plasmodium falciparum turned out to be 30.4 nM.

Turning to `C[C@@H]1CCC2[C@@H](C)[C@](OO)(C(F)(F)F)OC3O[C@]4(C)CCC1[C@]32OO4` (some centres undefined), the Parasitemia is on record as 36.8% with Mus musculus [2], 5.5% in the data set with Mus musculus [1], 28.3% in the data set on Mus musculus [3] and 41.7% in the data set with Mus musculus [4]. The IC50 in the data set on Plasmodium falciparum was 13.2 nM.

`C[C@@H]1CC[C@H]2[C@@H](C)[C@](O)(C(F)(F)F)O[C@@H]3O[C@]4(C)CC[C@@H]1[C@]32OO4`: the Parasitemia in the data set with Mus musculus [5] is 22.1%; with Mus musculus [1], 4%; in the data set with Mus musculus [3], 10.7%. Also, the concentration for half-maximal inhibition (IC50) in the data set on Plasmodium falciparum stood at 9.4 nM. Also, the half-life – broadly, the time in which the quantity being followed falls by half – in data set [6] was 1.43 h.

`C[C@@H]1CCC2[C@@H](C)[C@](OCC(F)(F)F)(C(F)(F)F)OC3O[C@]4(C)CCC1[C@]32OO4` (some centres undefined): the half-life in data set [7] was 215 h. The Parasitemia with Mus musculus [1] and in the data set on Mus musculus [3] was 0% in each case. Besides, in the data set on Plasmodium falciparum, 8.3 nM corresponded to half-maximal inhibition (IC50).

In turn, `CO[C@@]1(C(F)(F)F)OC2O[C@]3(C)CCC4[C@H](C)CCC([C@H]1C)[C@@]24OO3` (some centres undefined) gave a half-life in data set [7] of 660 h. The median effective dose (ED50) (commonly the dose at which the effect has come halfway, by size or by number of responders) in the data set on Mus musculus [8] is 1.25 mg/kg and 3.4 µmol/kg. Further, the ED90 in the data set with Mus musculus [9] amounted to 17.5 µM/kg; with Mus musculus [9] (setting [13]) it was 6.4 mg/kg. Besides, the Parasitemia in the data set with Mus musculus [5], in the data set with Mus musculus [10], with Mus musculus [1] and in the data set on Mus musculus [3] was 0% throughout. Also, inhibition with Plasmodium falciparum was half-maximal at 0.8 nM (IC50).

In the case of `C[C@@H]1CC[C@H]2[C@@H](C)[C@](OCC=O)(C(F)(F)F)OC3O[C@]4(C)CC[C@@H]1[C@]32OO4` (some centres undefined), the Parasitemia in the data set on Mus musculus [2] worked out at 46.8%; in the data set with Mus musculus [10], 29.6%; with Mus musculus [1] it was 0.2%; with Mus musculus [3], 7.8%; with Mus musculus [4], 26.8%. The IC50 with Plasmodium falciparum came out at 21.4 nM.

Turning to `CCO[C@@]1(C(F)(F)F)OC2O[C@]3(C)CCC4[C@H](C)CCC([C@H]1C)[C@@]24OO3` (some centres undefined), the half-life in [7] is 500 h. Moreover, the Parasitemia in the data set with Mus musculus [5] is 0%; in the data set on Mus musculus [10], 3.8%; with Mus musculus [1] it was 0%; with Mus musculus [3], 0%. The half-maximal inhibitory concentration (IC50) in the data set on Plasmodium falciparum is 3.3 nM.

In [6], `C[C@@H]1CCC2[C@@H](C)[C@@H](O)OC3O[C@]4(C)CCC1[C@]32OO4` (some centres undefined) yielded a half-life of 0.438 h.

On to `COC1O[C@@H]2O[C@]3(C)CCC4[C@H](C)CCC([C@H]1C)[C@]42OO3` (some centres undefined), for which the ED50 with Mus musculus [11] is 2.5 mg/kg and 8.4 µmol/kg. Also, the ED90 is 28.5 µM/kg in the data set on Mus musculus [12] and 8.5 mg/kg with Mus musculus [12] (setting [13]). Also, the Parasitemia with Mus musculus [2] is reported as 48.1%; with Mus musculus [1] it was 2.2%; with Mus musculus [3], 5.5%; in the data set on Mus musculus [4] it was 39.2%. The compound also came in with an IC50 in the data set on Plasmodium falciparum of 3.5 nM.

Take `C[C@@H]1CC[C@H]2[C@@H](C)[C@](OCC(O)CO)(C(F)(F)F)OC3O[C@]4(C)CC[C@@H]1[C@]32OO4` (some centres undefined): the Parasitemia was 46.3% in the data set on Mus musculus [5], 2.1% in the data set with Mus musculus [1], 12.1% in the data set with Mus musculus [3] and 28.8% in the data set with Mus musculus [4]. The same compound returned a concentration for half-maximal inhibition (IC50) in the data set on Plasmodium falciparum of 0.9 nM.

With `C[C@@H]1CC[C@H]2[C@@H](C)[C@](OCc3ccc(C(=O)[O-])cc3)(C(F)(F)F)OC3O[C@]4(C)CC[C@@H]1[C@]32OO4.[Na+]` (some centres undefined), the half-life in data set [7] was 680 h. For the same compound, the Parasitemia amounted to 25.6% in the data set on Mus musculus [2], 25.9% in the data set with Mus musculus [1], 26.8% in the data set with Mus musculus [3] and 34.9% in the data set with Mus musculus [4]. Besides, inhibition with Plasmodium falciparum was half-maximal at 10.6 nM (IC50).

With `COc1ccc(N[C@@]2(C(F)(F)F)OC3O[C@]4(C)CCC5[C@H](C)CCC([C@H]2C)[C@@]35OO4)cc1` (some centres undefined), the half-life in data set [7] is 30 h. For the same compound, the Parasitemia with Mus musculus [2] came out at 8.1%; in the data set on Mus musculus [10], 0%; in the data set with Mus musculus [1], 0%; in the data set with Mus musculus [3], 0%; in the data set with Mus musculus [4] it was 0.1%. In addition, the midpoint of inhibition with Plasmodium falciparum, the IC50, lay at 12.3 nM.

Source of the values: ChEMBL document CHEMBL1148452, “Fluoroartemisinin: trifluoromethyl analogues of artemether and artesunate” (J Med Chem, 2004).
